For one series, the system named is NCI-H1975. In words: Antiproliferative activity against human NCI-H1975 cells harboring EGFR mutant assessed as reduction in cell viability incubated for 24 hrs by MTT assay. The class given is functional, cell-based. The settings on record: NCI-H1975, 24 h. The method in brief: (§1)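 Cells seeded at 3,500 per well in 10% FBS and left overnight, then exposed to test agent or vehicle in 5% FBS for 24 h. MTT added for 1 h, then medium swapped for DMSO and absorbance read at 560 nm. Viability given as percent of vehicle-treated control. Run in triplicate.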

A further series relates to PC-9. As to the kind of experiment: Antitumor activity against human PC9 cells xenografted in athymic nude mouse assessed as reduction in tumor weight at 10 mg/kg, ip administered once daily for 25 days measured post-last dose. The series is classed as functional, organism-based. The method in brief:
(§2)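 Female nude mice, 6 weeks old, given s.c. 1 × 10^6 PC-9 cells in Matrigel (1:1). From day 7, once-daily i.p. vehicle or 10 mg/kg compound in sterile water with 0.5% methylcellulose and 0.1% Tween-80, n = 8 per group, for 25 days. Tumor volume and body weight followed, tumors weighed at end.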
A general note: In xenograft studies the graft and the host belong to different species.

In series [1] the target is T1, Pyruvate kinase PKM (Homo sapiens, UniProt P14618). As to the kind of experiment: Inhibition of N-(4-(3-(3-(Methylamino)-3-oxopropyl)-5-(4'-(prop-2-yn-1-yloxy)-[1,1'-biphenyl]-4-yl)-1H-pyrazol-1-yl)phenyl)propiolamide binding to PKM2 in human PC9 cells at 1 uM preincubated for 1 hr followed by probe addition and measured after 1 hr using antibody by Western blot analysis. The class given is cell-based. The method in brief: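 PC-9 cells pretreated with 1 µM compound or DMSO for 1 h, then alkyne probe added at 0.5, 1 or 2 µM for 1 h at 37 °C. Lysates put through Cu-catalysed click with biotin-azide, streptavidin beads 16 h at 4 °C, washes with 0.5% SDS/PBS, 10% SDS-PAGE and PKM2 Western blot.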
On the technique in general: Immunoblotting shows a protein as a band on a membrane.

In a further series the test system is MDA-MB-231. As to the kind of experiment: Antiproliferative activity against human MDA-MB-231 cells assessed as reduction in cell viability incubated for 24 hrs by MTT assay. The class given is functional, cell-based. The note with it: MDA-MB-231, 24 h. The method in brief:
as §1
For orientation: Tetrazolium dyes change colour on reduction, which living cells bring about.

Series [2] concerns the target T1, Pyruvate kinase PKM. As to the kind of experiment: Inhibition of PKM2 in human PC9 cells assessed as reduction in beta-catenin expression incubated for 24 hrs by Western blot analysis. The series is classed as cell-based. The method in brief: (§3)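 PC-9 cells seeded at 5 × 10^5 cells/mL; after 24 h given 0–1 µM compound or DMSO for 24 h. Lysates run on 10% SDS-PAGE, transferred to nitrocellulose, probed for PKM2, EGFR, p-STAT3, STAT3, p-β-catenin, β-catenin and β-actin with HRP secondaries, ECL detection.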

Another series has as its system NCI-H1650. In words: Antiproliferative activity against human NCI-H1650 cells harboring EGFR mutant assessed as reduction in cell viability incubated for 24 hrs by MTT assay. The series is classed as functional, cell-based. The note with it: NCI-H1650, 24 h. In outline: as §1
Series [3] addresses T2, Citrate synthase, mitochondrial (Homo sapiens) (UniProt O75390).
T2 sequence (whole entry): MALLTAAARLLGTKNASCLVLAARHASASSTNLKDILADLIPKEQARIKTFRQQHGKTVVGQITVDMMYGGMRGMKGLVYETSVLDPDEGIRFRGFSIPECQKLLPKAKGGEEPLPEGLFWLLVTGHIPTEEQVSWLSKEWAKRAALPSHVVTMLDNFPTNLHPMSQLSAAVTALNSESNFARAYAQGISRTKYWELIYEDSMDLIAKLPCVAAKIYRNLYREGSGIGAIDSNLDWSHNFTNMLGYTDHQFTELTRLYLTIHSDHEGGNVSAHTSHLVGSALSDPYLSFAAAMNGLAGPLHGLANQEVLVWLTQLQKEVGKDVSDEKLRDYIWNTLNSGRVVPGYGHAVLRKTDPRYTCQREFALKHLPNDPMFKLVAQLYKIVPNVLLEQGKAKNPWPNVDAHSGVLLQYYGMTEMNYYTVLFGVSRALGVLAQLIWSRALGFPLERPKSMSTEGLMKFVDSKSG
In words: Binding affinity to CS in human PC9 cells incubated for 1 hr by ABPP-SILAC assay. The class given is cell-based. The method in brief: (§4)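 PC-9 cells passaged at least six times in SILAC DMEM with 10% dialyzed FBS plus 100 µg/mL light or 13C/15N-labeled Arg/Lys. Heavy cells got ABPP probe (1 µM) and light cells DMSO, 1 h at 37 °C. Cells mixed 1:1, sonicated, spun at 100,000g, protein normalized to 1 mg/mL. Click biotin-azide, streptavidin bead pulldown 16 h at 4 °C, SDS-PAGE, on-bead trypsin digestion, LC-MS/MS.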

The subject of the next series is NCI-H157. In words: Antiproliferative activity against human NCI-H157 cells expressing wild type EGFR assessed as reduction in cell viability incubated for 24 hrs by MTT assay. The settings on record: NCI-H157, 24 h. The class given is functional, cell-based. In outline:
as §1

Series [4] has as its target T1, Pyruvate kinase PKM. As to the kind of experiment: Inhibition of PKM2 in human PC9 cells assessed as reduction in STAT3 phosphorylation incubated for 24 hrs by Western blot analysis. The series is classed as cell-based. The method in brief: as §3
Another series relates to PC-3. As to the kind of experiment: Antiproliferative activity against human PC3 cells assessed as reduction in cell viability incubated for 24 hrs by MTT assay. The class given is functional, cell-based. The settings on record: PC-3, 24 h. The method in brief: as §1
The target in series [5] is T1, Pyruvate kinase PKM. In words: Inhibition of PKM2 in human PC9 cells assessed as reduction in STAT3 phosphorylation at 0.5 uM incubated for 24 hrs by Western blot analysis. The series is classed as cell-based. The method in brief: as §3
Series [6] concerns the target Alpha-enolase (Homo sapiens) (UniProt P06733). As to the kind of experiment: Binding affinity to ENOA in human PC9 cells incubated for 1 hr by ABPP-SILAC assay. The series is classed as cell-based. In outline:
as §4

Series [7] is described as follows: Toxicity in athymic nude mouse xenografted with human PC9 cells assessed as reduction in body weight at 10 mg/kg, ip administered once daily for 25 days measured during compound dosing. The class given is organism-based. The settings on record: in vivo, 600 h. The method in brief:
as §2

Another series relates to Mus musculus. As to the kind of experiment: In vivo inhibition of PKM2 in human PC9 cells xenografted in athymic nude mouse assessed as reduction in beta-catenin expression at 10 mg/kg, ip administered once daily for 25 days measured post-last dose by Western blot analysis. The series is classed as functional, organism-based. In outline:
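Tumors from PC-9 xenograft nude mice given 10 mg/kg i.p. daily or vehicle for 25 days (n = 8 per group) were lysed for Western blots of PKM2, EGFR, Stat3 and β-catenin. Bands quantified by ImageJ and normalized to GAPDH.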

The test system of a further series is LNCaP. As to the kind of experiment: Antiproliferative activity against human LNCAP cells assessed as reduction in cell viability incubated for 24 hrs by MTT assay. The class given is functional, cell-based. In outline: as §1
Series [8] concerns the target T3, Malate dehydrogenase, mitochondrial (Homo sapiens) (UniProt P40926).
T3 sequence (whole entry): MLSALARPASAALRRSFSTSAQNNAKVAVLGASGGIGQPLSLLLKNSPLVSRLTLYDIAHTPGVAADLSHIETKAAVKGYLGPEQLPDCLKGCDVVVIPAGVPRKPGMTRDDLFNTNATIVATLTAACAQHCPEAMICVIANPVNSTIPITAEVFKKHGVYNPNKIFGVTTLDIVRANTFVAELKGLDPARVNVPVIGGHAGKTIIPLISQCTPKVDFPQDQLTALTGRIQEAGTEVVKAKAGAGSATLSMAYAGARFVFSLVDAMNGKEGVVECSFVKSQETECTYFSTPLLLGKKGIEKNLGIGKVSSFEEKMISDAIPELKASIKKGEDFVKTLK
In words: Binding affinity to MDHM in human PC9 cells incubated for 1 hr by ABPP-SILAC assay. The series is classed as cell-based. The method in brief:
as §4

The target of series [9] is T1, Pyruvate kinase PKM. As to the kind of experiment: Inhibition of PKM2 in human PC9 cells assessed as reduction in STAT3 expression incubated for 24 hrs by Western blot analysis. The series is classed as cell-based. In outline: as §3

The source made the active and inactive calls. The rule behind the calls is not given here.

By IC50 is commonly meant the midpoint of a concentration-inhibition curve.

T1 sequence (P14618 2-531 limits assumed): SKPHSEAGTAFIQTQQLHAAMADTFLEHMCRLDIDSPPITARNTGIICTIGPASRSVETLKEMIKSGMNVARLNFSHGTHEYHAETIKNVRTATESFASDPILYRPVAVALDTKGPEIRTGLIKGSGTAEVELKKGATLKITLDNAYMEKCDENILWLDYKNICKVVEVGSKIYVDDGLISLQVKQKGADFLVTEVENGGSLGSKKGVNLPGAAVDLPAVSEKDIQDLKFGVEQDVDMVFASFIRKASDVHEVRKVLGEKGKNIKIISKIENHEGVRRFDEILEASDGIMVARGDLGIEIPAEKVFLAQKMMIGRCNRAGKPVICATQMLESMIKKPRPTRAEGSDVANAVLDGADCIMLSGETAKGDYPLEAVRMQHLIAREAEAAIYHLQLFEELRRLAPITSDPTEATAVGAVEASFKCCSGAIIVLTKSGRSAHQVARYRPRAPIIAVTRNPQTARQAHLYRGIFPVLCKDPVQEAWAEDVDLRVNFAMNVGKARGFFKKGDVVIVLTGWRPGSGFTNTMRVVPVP
Alpha-enolase (Homo sapiens), sequence (P06733 whole entry): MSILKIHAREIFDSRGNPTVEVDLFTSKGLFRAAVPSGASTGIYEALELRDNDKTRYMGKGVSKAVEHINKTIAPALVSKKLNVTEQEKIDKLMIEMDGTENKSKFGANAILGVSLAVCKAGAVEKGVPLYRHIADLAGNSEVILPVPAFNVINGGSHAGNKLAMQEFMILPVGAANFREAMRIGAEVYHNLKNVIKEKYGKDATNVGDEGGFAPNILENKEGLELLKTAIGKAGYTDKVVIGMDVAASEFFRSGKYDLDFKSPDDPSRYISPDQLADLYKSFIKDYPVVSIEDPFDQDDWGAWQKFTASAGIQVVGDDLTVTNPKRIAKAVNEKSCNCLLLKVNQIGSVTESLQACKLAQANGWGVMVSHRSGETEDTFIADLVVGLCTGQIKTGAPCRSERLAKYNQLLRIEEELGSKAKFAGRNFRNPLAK

`C#CC(=O)Nc1ccc(-n2nc(CCC(=O)NC)cc2-c2ccc(-c3ccc(C(F)(F)F)cc3)cc2)cc1`: the half-maximal inhibitory concentration (IC50) with NCI-H1975 was 1000 nM; in the series with MDA-MB-231, 100 nM; with NCI-H1650, 200 nM; in the series with NCI-H157, above 2000 nM; in the series on PC-3, 600 nM; with LNCaP, above 2000 nM. Besides, the outcome (with PC-9; in series [3]; in series [6]; in [8]) was Active. Besides, the inhibition entry on Pyruvate kinase PKM [1] and with Mus musculus was “Active” throughout. Also, the inhibition result on Pyruvate kinase PKM [2], at Pyruvate kinase PKM [4] and on Pyruvate kinase PKM [9] was “Dose-dependent effect” throughout. The inhibition result on Pyruvate kinase PKM [5] is “inactive”. Further, the Activity result in series [7] is “Non-Toxic”.

Values taken from ChEMBL document CHEMBL4414568, “Development of Novel Irreversible Pyruvate Kinase M2 Inhibitors” (J Med Chem, 2019).
